Drawing on ChEMBL document CHEMBL1150404, “Synthesis, alpha 1-adrenoceptor antagonist activity, and SAR study of novel arylpiperazine derivatives of phenytoin” (Bioorg Med Chem, 2008), this text covers Ki, Ratio Ki and pKb for three compounds.

Structures are written as SMILES.

Assay [1] can be described thus: Displacement of [3H]clonidine from alpha-2-adrenoceptor in Wistar rat cerebral cortex membrane. Format: tissue-based. In outline: (§1)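 Rat brain homogenised in ice-cold 50 mM Tris–HCl pH 7.6, centrifuged twice at 20,000g for 20 min at 0–4 °C. Membranes incubated with [3H]prazosin 0.2 nM (α1) or [3H]clonidine 2 nM (α2) and 7–8 test concentrations (10^-11–10^-4 M). Filter-bound radioactivity counted by liquid scintillation; duplicates; curve-fitted, Ki by Cheng–Prusoff.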

For another assay, the species on record is Rattus norvegicus. Description: Selectivity of Ki for alpha-2-adrenoceptor to Ki for alpha-1-adrenoceptor in Wistar rat cerebral cortex membrane. Format: tissue-based.
The nature of assay [2]: Displacement of [3H]prazosin from alpha-1-adrenoceptor in Wistar rat cerebral cortex membrane. Format: tissue-based. The gist of the method: as §1
For orientation: In a radioligand displacement assay an active substance lowers the binding of a labelled ligand.

Assay [3] in a line: Antagonist activity at alpha-1-adrenoceptor in Wistar rat thoracic aorta assessed as inhibition of phenylephrine-induced contraction. It is filed as functional, tissue-based. In outline:
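Male Wistar rats (200–350 g), thiopental 75 mg/kg ip; endothelium-denuded thoracic aorta rings (~4 mm) in Krebs–Henseleit, 37 °C, pH 7.4, O2/CO2 19:1. Cumulative phenylephrine curves (3·10^-9–3·10^-6 M) before and after 20 min with one of 3–4 antagonist concentrations per ring; 60 min recovery between curves.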

The Ki is the dissociation constant of the complex between target and ligand, obtained from inhibition or displacement. A lower Ki goes with higher affinity. For orientation: pKb means the negative decadic logarithm of the Kb, by convention in mol/L. As to `COC(=O)C(C)N1C(=O)N(CC(O)CN2CCN(c3ccccc3OC)CC2)C(c2ccccc2)(c2ccccc2)C1=O` (stereo not given), the inhibitory constant (Ki) in assay [1] came to 449 nM; in assay [2] it was 104 nM. Besides, the Ratio Ki in the assay filed under Rattus norvegicus amounted to 4.32. In addition, in assay [3], the negative logarithm of the Kb (pKb) was 7.084.
As for `CCOc1ccccc1N1CCN(CC(O)CN2C(=O)N(C)C(=O)C2(c2ccccc2)c2ccccc2)CC1` (stereo not given), the affinity in assay [1], expressed as Ki, was 535 nM. Also, the Ratio Ki in the assay filed under Rattus norvegicus turned out to be 4.4. Also, the pKb in assay [3] is reported as 7.022.
For `COC(=O)CN1C(=O)N(CC(O)CN2CCN(c3ccccc3OC)CC2)C(c2ccccc2)(c2ccccc2)C1=O` (stereo not given), the Ki was found to be 800 nM in assay [1] and 198 nM in assay [2]. The Ratio Ki in the assay filed under Rattus norvegicus is 4.04.
